Here are results for 29 molecules from ChEMBL document CHEMBL3875148, “Synthesis and biological evaluation of novel alkyl diamine linked bivalent β-carbolines as angiogenesis inhibitors” (Eur J Med Chem, 2016).

The nature of data set [1]: Antiproliferative activity against human EAhy926 cells measured after 48 hrs by MTT assay. As to conditions: EA.hy 926, 48 h. The format is functional, cell-based.
For data set [2], the species on record is Gallus gallus. In words: Antiangiogenic activity against 5-day-old chicken egg chorioallantoic membrane at 0.3 to 30 uM/disc incubated for 48 hrs by microscopic analysis. The class given is functional, tissue-based.
Data set [3] relates to EA.hy 926. In words: Antimigratory activity against human EAhy926 cells assessed as inhibition of VEGF-induced cell migration incubated for 24 hrs by wound healing assay. The format is functional, cell-based. Summed up: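 Wound-healing scratch assay in EA.HY926 endothelial cells with VEGF stimulation. Compound tested across 0.3 to 30, with Endostar as positive control. Migration was compared against untreated cells.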

The test system of data set [4] is EA.hy 926. Kind of data set: Antiangiogenic activity against human EAhy926 cells assessed as inhibition of VEGF-induced capillary-like tube formation measured after 24 hrs by phase contrast microscopic analysis. The class given is functional, cell-based. In a few lines:
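EA.HY926 cells were plated on Matrigel-coated wells and treated for 24 h at 0.3–30. Capillary-like tubules with multicentric junctions were scored by imaging against compound-free controls.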

The nature of data set [5]: Aqueous solubility of the compound. The format is physicochemical.

The source made the active and inactive calls. The rule behind the calls is not given here.

The molecule `Cn1c2ccccc2c2ccnc(CNCCCCNCc3nccc4c5ccccc5n(C)c34)c21` displayed a half-inhibitory concentration (IC50) in data set [1] of 17 µM.
Molecule `CC(C)Cn1c2ccccc2c2ccnc(CNCCCCNCc3nccc4c5ccccc5n(CC(C)C)c34)c21` displayed an IC50 in data set [1] of 8.06 µM.
In data set [1], `c1ccc(CCCn2c3ccccc3c3ccnc(CNCCCCCNCc4nccc5c6ccccc6n(CCCc6ccccc6)c45)c32)cc1` had an IC50 of 2.76 µM.
`CCCCn1c2ccccc2c2ccnc(CNCCCCCNCc3nccc4c5ccccc5n(CCCC)c34)c21`: the result in data set [2] was Active. Besides, the inhibition entry in data set [3] and in data set [4] was “Dose-dependent effect” throughout. In addition, the IC50 in data set [1] was 2.16 µM.
Molecule `CCCCCCn1c2ccccc2c2ccnc(CNCCCCCCNCc3nccc4c5ccccc5n(CCCCCC)c34)c21` returned an IC50 in data set [1] of 8.2 µM.
Take `CCCCCCn1c2ccccc2c2ccnc(CNCCCCCNCc3nccc4c5ccccc5n(CCCCCC)c34)c21`: the IC50 in data set [1] worked out at 5.16 µM.
Take `CCCCCCCCn1c2ccccc2c2ccnc(CNCCCCCNCc3nccc4c5ccccc5n(CCCCCCCC)c34)c21`: half-maximal inhibition in data set [1] (IC50) required 8 µM.
Take `CC(C)Cn1c2ccccc2c2ccnc(CNCCCCCCNCc3nccc4c5ccccc5n(CC(C)C)c34)c21`: the IC50 in data set [1] was found to be 5.55 µM.
Still for that read-out and setting: with `Clc1cccc(Cn2c3ccccc3c3ccnc(CNCCCCCNCc4nccc5c6ccccc6n(Cc6cccc(Cl)c6)c45)c32)c1` the figure was 4.69 µM; with `c1ccc(Cn2c3ccccc3c3ccnc(CNCCCCCCNCc4nccc5c6ccccc6n(Cc6ccccc6)c45)c32)cc1`, 3.81 µM; with `Fc1ccc(Cn2c3ccccc3c3ccnc(CNCCCCNCc4nccc5c6ccccc6n(Cc6ccc(F)cc6)c45)c32)cc1`, 4.96 µM.
In turn, `CCCCCCCCn1c2ccccc2c2ccnc(CNCCCCNCc3nccc4c5ccccc5n(CCCCCCCC)c34)c21` had an IC50 in data set [1] of 9.33 µM.
`CCn1c2ccccc2c2ccnc(CNCCCCNCc3nccc4c5ccccc5n(CC)c34)c21` displayed an IC50 in data set [1] of 5.36 µM.
In data set [1], `CCn1c2ccccc2c2ccnc(CNCCCNCc3nccc4c5ccccc5n(CC)c34)c21` displayed an IC50 of 7.77 µM.
In turn, `CCCCCCn1c2ccccc2c2ccnc(CNCCCCNCc3nccc4c5ccccc5n(CCCCCC)c34)c21` showed a concentration for half-maximal inhibition (IC50) in data set [1] of 8.93 µM.
`c1ccc(Cn2c3ccccc3c3ccnc(CNCCCNCc4nccc5c6ccccc6n(Cc6ccccc6)c45)c32)cc1` registered an IC50 in data set [1] of 8.89 µM.
`CCCCn1c2ccccc2c2ccnc(CNCCCCNCc3nccc4c5ccccc5n(CCCC)c34)c21` had an IC50 in data set [1] of 4.37 µM.
Turning to `c1ccc(CCCn2c3ccccc3c3ccnc(CNCCCNCc4nccc5c6ccccc6n(CCCc6ccccc6)c45)c32)cc1`, half-maximal inhibition in data set [1] (IC50) required 9.35 µM.
With `Cn1c2ccccc2c2ccnc(CNCCCCCCNCc3nccc4c5ccccc5n(C)c34)c21`, the IC50 in data set [1] came to 11.5 µM.
Still for that read-out and setting: as for `CCCCn1c2ccccc2c2ccnc(CNCCCNCc3nccc4c5ccccc5n(CCCC)c34)c21`, the figure is 8.39 µM; as for `COc1ccc(/C=C\c2cc(OC)c(OC)c(OC)c2)cc1OP(=O)(O)O` [FOSBRETABULIN], 6.4 µM.
Molecule `Cl.c1ccc2c(c1)[nH]c1c(CNCCCCNCc3nccc4c3[nH]c3ccccc34)nccc12` registered a solubility in data set [5] of more than 10000 µg/mL. The molecule also had an IC50 in data set [1] of 25.8 µM.
In data set [1], `c1ccc(CCCn2c3ccccc3c3ccnc(CNCCCCCCNCc4nccc5c6ccccc6n(CCCc6ccccc6)c45)c32)cc1` displayed a half-inhibitory concentration (IC50) of 3.22 µM.
Still for that read-out and setting: with `CC(C)n1c2ccccc2c2ccnc(CNCCCCCCNCc3nccc4c5ccccc5n(C(C)C)c34)c21` the figure was 8.56 µM; with `CCCCn1c2ccccc2c2ccnc(CNCCCCCCNCc3nccc4c5ccccc5n(CCCC)c34)c21`, 2.92 µM.
In the case of `CCCCCCn1c2ccccc2c2ccnc(CNCCCNCc3nccc4c5ccccc5n(CCCCCC)c34)c21`, in data set [1], 9.23 µM corresponded to half-maximal inhibition (IC50).
Take `Fc1ccc(Cn2c3ccccc3c3ccnc(CNCCCNCc4nccc5c6ccccc6n(Cc6ccc(F)cc6)c45)c32)cc1`: in data set [1], it took 8.87 µM to reach half-maximal inhibition (IC50).
Consider `c1ccc(CCCn2c3ccccc3c3ccnc(CNCCCCNCc4nccc5c6ccccc6n(CCCc6ccccc6)c45)c32)cc1`, for which it took 4.78 µM to reach half-maximal inhibition in data set [1] (IC50).
Molecule `c1ccc2c(c1)[nH]c1c(CNCCCCCNCc3nccc4c3[nH]c3ccccc34)nccc12` registered an IC50 in data set [1] of 14.5 µM.
